Data on 2 compounds can be found in publication PMC9732819 (ACS Chemical Neuroscience, 2022).

The test system of data set [1] is voltage-gated K^+ channels. Put plainly: dynamic brain PET imaging and pharmacokinetic modeling in nonhuman primates. It counts as in vivo, rhesus macaques. In short, it runs like this: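 Two male rhesus macaques (10 and 14 years; one with a prior craniotomy injury) each had two baseline scans. Tracer (291.5–330.1 MBq; 90.3–247.5 GBq/μmol) was infused over 3 min into the saphenous vein, followed by a saline flush, with 180 min list-mode PET/CT under isoflurane. Ten regional TACs were taken in MRI-template space. 1T and 2T models with metabolite-corrected input gave K1 and VT (AIC comparison), with Logan and MA1 also tested.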

Data set [2] in a line: arterial blood and radiometabolite analysis in nonhuman primates. It counts as in vivo, rhesus macaques. In short, it runs like this:
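Rhesus macaques were sedated with ketamine/xylazine IM and kept on isoflurane. Arterial blood was sampled manually via a posterior tibial catheter throughout PET to measure whole-blood and plasma radioactivity. Plasma from 3–120 min was filtered through a 10K filter (21 000 rcf, 8 °C, 15 min) and run on C18 radioHPLC in pH 12 phosphate/NaOH:MeCN 96:4 to obtain the parent fraction. Plasma-free fraction was measured in triplicate.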

The test system of data set [3] is voltage-gated K^+ channels. Put plainly: Guo graphical comparison of regional VT between tracers in nonhuman primates. Type of data set: in vivo, rhesus macaques. As to conditions: for slope of VT correlation plot (Guo method; in vivo affinity ratio): both monkeys combined. In short, it runs like this: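 Per animal, regional VT of the test tracer (mean of two baseline scans) was regressed against regional VT of each reference 4-aminopyridine tracer. Linearity indicated a shared target, the y-intercept sign indicated relative signal-to-noise, and the slope with measured plasma-free fractions gave the in vivo affinity ratio. Pearson r was used, with Fisher-transformation t-distribution p-values for the regression and intercept.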

Data set [4] relates to voltage-gated K^+ channels. The experiment in a line: PET imaging and ex vivo γ counting of brain and blood in healthy rats. On the set-up: species or system Sprague Dawley rats. In short, it runs like this: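 Six–eight-week-old male and female Sprague Dawley rats received ~14.8 MBq tracer by tail vein, alone or with 5 mg/kg cold test compound (5–10 mg/kg in the ex vivo legend), in saline containing ≤10% […]. Rats underwent 60 min PET/CT under 2% isoflurane. Blood (cardiac puncture) and brain were then collected, weighed and γ-counted to give SUV ratios. Imaging used 4 rats; γ-counting used 15. Data are mean ± SD.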

The subject of a further data set is potassium channel. As to conditions: read-out: in vitro IC50; electrophysiology; cited from earlier work.

Regarding `[11CH3]c1cnccc1N` [[^11C]3Me4AP, 3-[^11C]Methyl-4-aminopyridine], in data set [1] (monkey 2 (M2), craniotomy site), the “visibility of minor focal brain lesion on PET images” value is reported as “not visible”. Besides, in data set [1] (monkey brain, 3 min), the “whole brain SUV” value came out at 0.7. Besides, the “K1 (rate constant for transfer from plasma to brain tissue)” value in data set [1] (monkey whole brain, 1T2k1v model) was about 0.035 mL/min/cc. Besides, the “total volume of distribution (VT)” value in data set [1] (striatum, monkey 1, 1T2k1v) came to 4.67 mL/cc; in data set [1] (striatum, monkey 2, 1T2k1v), 4.68 mL/cc; in data set [1] (white matter, monkey 1, 1T2k1v), 3.61 mL/cc; in data set [1] (white matter, monkey 2, 1T2k1v) it was 3.78 mL/cc. Also, the fraction unbound in data set [2] (male, rhesus monkey, arterial plasma) turned out to be 0.94 ± 0.03. In addition, the “time for WB to PL ratio to reach a plateau” value in data set [2] (monkey arterial blood) was at most 1 min. Also, the “activity attributable to parent tracer in plasma (radioHPLC)” value in data set [2] (monkey arterial plasma, after 90 min) was about 90%. Further, the “WB to PL radioactivity concentration ratio” value in data set [2] (monkey, 1 min postinjection, across all studies) stood at 1.28 ± 0.01. For the same compound, the “slope of VT correlation plot (Guo method; in vivo affinity ratio)” value is 0.73 in data set [3] (vs [^11C]3MeO4AP, p < 0.0001) and 1.93 in data set [3] (vs [^18F]3F4AP, p = 0.0001). Also, the “intercept of Guo plot (relative specific binding)” value in data set [3] (vs [^11C]3MeO4AP, p = 0.31) is listed as 0.67; in data set [3] (vs [^18F]3F4AP, p = 0.91), 0.10. Also, the “increase of whole brain to blood SUVR, coinjection group vs baseline group” value in data set [4] (60 min, p = 0.017) was 43%. The “time of peak radioactivity in the brain” value in data set [4] (PET brain time-activity curve) is given as at most 3 min.
Consider `Cc1cnccc1N` [3Me4AP, 3-methyl-4-aminopyridine], for which the concentration for half-maximal inhibition (IC50) with potassium channel is 40 µM.
